Laboratory results taken from ChEMBL document CHEMBL5058577, “EUbOPEN Chemogenomics Library 2 (Multiplex)” (2022).

Tested on: Fibroblast
Assay: Multiplex assay against human fibroblast
Assay type: toxicity, cell-based
How it was run: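 Compound was added to live cells that had been stained at seeding with Hoechst33342, BioTracker Green Microtubule Cytoskeleton Dye, MitoTracker Red and Annexin V Alexa Fluor 680, and imaging followed on a CQ1 microscope at 37°C and 5% CO2. CellPathfinder machine-learning gating divided cells into Hoechst high-intensity objects or normal cells, normal cells into healthy, pyknosed or fragmented nuclei, and pyknosed cells into mitotic or apoptotic. Tubulin, mitochondrial-mass and membrane-permeability phenotypes are per cents of healthy-nucleus cells.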

[1] = 12 h, 1 µM, compound concentration 1 uM, replicate 1
[2] = 12 h, 1 µM, compound concentration 1 uM, replicate 2
[3] = 12 h, 10 µM, compound concentration 10 uM, replicate 1
[4] = 12 h, 10 µM, compound concentration 10 uM, replicate 2
[5] = 24 h, 1 µM, compound concentration 1 uM, replicate 1
[6] = 24 h, 1 µM, compound concentration 1 uM, replicate 2
[7] = 24 h, 10 µM, compound concentration 10 uM, replicate 1
[8] = 24 h, 10 µM, compound concentration 10 uM, replicate 2
[9] = 48 h, 1 µM, compound concentration 1 uM, replicate 1
[10] = 48 h, 1 µM, compound concentration 1 uM, replicate 2
[11] = 48 h, 10 µM, compound concentration 10 uM, replicate 1
[12] = 48 h, 10 µM, compound concentration 10 uM, replicate 2

Cc1cnc(-c2cc(N3CCN(C(=O)CCS(C)(=O)=O)CC3)ncc2Cl)c(C)c1
Population Apoptotic (%) [1]: 36% | Population Fragmented Nuclei (%) [1]: 9% | Population Healthy Nuclei (%) [1]: 71% | Population Hoechst High Intensity Objects (%) [1]: 1% | Population Membrane Permeable-Phenotype (%) [1]: 0% | Population Mitochondria Different-Phenotype (%) [1]: 7% | Population Mitotic Cells (%) [1]: 63% | Population Normal (%) [1]: 98% | Population Pyknosed Nuclei (%) [1]: 19% | Population Tubulin-Different-Phenotype (%) [1]: 20% | Total Cell Count [1]: 99 | Population Apoptotic (%) [2]: 31% | Population Fragmented Nuclei (%) [2]: 22% | Population Healthy Nuclei (%) [2]: 36% | Population Hoechst High Intensity Objects (%) [2]: 9% | Population Membrane Permeable-Phenotype (%) [2]: 7% | Population Mitochondria Different-Phenotype (%) [2]: 10% | Population Mitotic Cells (%) [2]: 68% | Population Normal (%) [2]: 90% | Population Pyknosed Nuclei (%) [2]: 41% | Population Tubulin-Different-Phenotype (%) [2]: 50% | Total Cell Count [2]: 85 | Population Apoptotic (%) [3]: 40% | Population Fragmented Nuclei (%) [3]: 13% | Population Healthy Nuclei (%) [3]: 71% | Population Hoechst High Intensity Objects (%) [3]: 4% | Population Membrane Permeable-Phenotype (%) [3]: 1% | Population Mitochondria Different-Phenotype (%) [3]: 2% | Population Mitotic Cells (%) [3]: 60% | Population Normal (%) [3]: 95% | Population Pyknosed Nuclei (%) [3]: 14% | Population Tubulin-Different-Phenotype (%) [3]: 24% | Total Cell Count [3]: 142 | Population Apoptotic (%) [4]: 26% | Population Fragmented Nuclei (%) [4]: 21% | Population Healthy Nuclei (%) [4]: 63% | Population Hoechst High Intensity Objects (%) [4]: 1% | Population Mitotic Cells (%) [4]: 73% | Population Normal (%) [4]: 98% | Population Pyknosed Nuclei (%) [4]: 15% | Population Tubulin-Different-Phenotype (%) [4]: 37% | Total Cell Count [4]: 121 | Population Apoptotic (%) [5]: 54% | Population Fragmented Nuclei (%) [5]: 10% | Population Healthy Nuclei (%) [5]: 76% | Population Hoechst High Intensity Objects (%) [5]: 6% | Population Membrane Permeable-Phenotype (%) [5]: 2% | Population Mitochondria Different-Phenotype (%) [5]: 4% | Population Mitotic Cells (%) [5]: 45% | Population Normal (%) [5]: 93% | Population Pyknosed Nuclei (%) [5]: 12% | Population Tubulin-Different-Phenotype (%) [5]: 30% | Total Cell Count [5]: 97 | Population Apoptotic (%) [6]: 47% | Population Fragmented Nuclei (%) [6]: 35% | Population Healthy Nuclei (%) [6]: 38% | Population Hoechst High Intensity Objects (%) [6]: 10% | Population Membrane Permeable-Phenotype (%) [6]: 3% | Population Mitochondria Different-Phenotype (%) [6]: 0% | Population Mitotic Cells (%) [6]: 52% | Population Normal (%) [6]: 89% | Population Pyknosed Nuclei (%) [6]: 25% | Population Tubulin-Different-Phenotype (%) [6]: 61% | Total Cell Count [6]: 91 | Population Apoptotic (%) [7]: 46% | Population Fragmented Nuclei (%) [7]: 10% | Population Healthy Nuclei (%) [7]: 79% | Population Hoechst High Intensity Objects (%) [7]: 0% | Population Membrane Permeable-Phenotype (%) [7]: 2% | Population Mitochondria Different-Phenotype (%) [7]: 6% | Population Mitotic Cells (%) [7]: 53% | Population Normal (%) [7]: 99% | Population Pyknosed Nuclei (%) [7]: 9% | Population Tubulin-Different-Phenotype (%) [7]: 28% | Total Cell Count [7]: 135 | Population Apoptotic (%) [8]: 42% | Population Fragmented Nuclei (%) [8]: 19% | Population Healthy Nuclei (%) [8]: 67% | Population Hoechst High Intensity Objects (%) [8]: 4% | Population Mitochondria Different-Phenotype (%) [8]: 9% | Population Mitotic Cells (%) [8]: 57% | Population Normal (%) [8]: 95% | Population Pyknosed Nuclei (%) [8]: 12% | Population Tubulin-Different-Phenotype (%) [8]: 38% | Total Cell Count [8]: 116 | Population Apoptotic (%) [9]: 69% | Population Fragmented Nuclei (%) [9]: 19% | Population Healthy Nuclei (%) [9]: 58% | Population Hoechst High Intensity Objects (%) [9]: 2% | Population Membrane Permeable-Phenotype (%) [9]: 0% | Population Mitochondria Different-Phenotype (%) [9]: 1% | Population Mitotic Cells (%) [9]: 30% | Population Normal (%) [9]: 97% | Population Pyknosed Nuclei (%) [9]: 21% | Population Tubulin-Different-Phenotype (%) [9]: 33% | Total Cell Count [9]: 109 | Population Apoptotic (%) [10]: 36% | Population Fragmented Nuclei (%) [10]: 40% | Population Healthy Nuclei (%) [10]: 47% | Population Hoechst High Intensity Objects (%) [10]: 5% | Population Membrane Permeable-Phenotype (%) [10]: 12% | Population Mitochondria Different-Phenotype (%) [10]: 9% | Population Mitotic Cells (%) [10]: 63% | Population Normal (%) [10]: 94% | Population Pyknosed Nuclei (%) [10]: 12% | Population Tubulin-Different-Phenotype (%) [10]: 70% | Total Cell Count [10]: 92 | Population Apoptotic (%) [11]: 50% | Population Fragmented Nuclei (%) [11]: 21% | Population Healthy Nuclei (%) [11]: 69% | Population Hoechst High Intensity Objects (%) [11]: 2% | Population Membrane Permeable-Phenotype (%) [11]: 0% | Population Mitochondria Different-Phenotype (%) [11]: 7% | Population Mitotic Cells (%) [11]: 50% | Population Normal (%) [11]: 97% | Population Pyknosed Nuclei (%) [11]: 8% | Population Tubulin-Different-Phenotype (%) [11]: 33% | Total Cell Count [11]: 141 | Population Apoptotic (%) [12]: 75% | Population Fragmented Nuclei (%) [12]: 29% | Population Healthy Nuclei (%) [12]: 61% | Population Hoechst High Intensity Objects (%) [12]: 3% | Population Membrane Permeable-Phenotype (%) [12]: 2% | Population Mitochondria Different-Phenotype (%) [12]: 5% | Population Mitotic Cells (%) [12]: 25% | Population Normal (%) [12]: 96% | Population Pyknosed Nuclei (%) [12]: 9% | Total Cell Count [12]: 131
